How the values were obtained:
[1] = folding enthalpy; higher = less favourable; fluorescence melt of hairpins on a sequencing array, two-state fit; conditions: sodium 0.088 M
Summary of the method: (§1)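 With Cy3 and quencher oligos annealed, library hairpins on a sequenced MiSeq flow cell were imaged for Cy3 fluorescence in 50 mM Na-HEPES pH 8.0, 25 mM NaCl, in 2.5 °C steps up to 60 °C. Melting temperature and folding enthalpy were derived from bootstrapped two-state fits of signals normalised to pre-quench Cy3 and to control constructs. Four replicates were combined by inverse variance, with fitted temperatures raised by 9.35 °C to match UV melts.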

[2] = melting temperature; fluorescence melt of hairpins on a sequencing array, two-state fit, raised by 9.35 °C to match UV melts; conditions: sodium 0.088 M
Summary of the method: as §1

GCACCCGGAAACGGATGC (((.(((....))).)))
folding enthalpy [1]: -25.5 kcal/mol | Tm [2]: 51.6 °C

GCACCGCCGAAAGGCTGC (((..(((....))))))
folding enthalpy [1]: -14.7 kcal/mol | Tm [2]: 38.9 °C

GCACCGCGAAAGCAGAGC ((.(.((....)).).))
folding enthalpy [1]: -15.2 kcal/mol | Tm [2]: 41.5 °C

GCACCGCGAAAGCCTTGC (((..((....))..)))
folding enthalpy [1]: -14.8 kcal/mol | Tm [2]: 37 °C

GCACCGCGAAAGCGAAGC ((..(((....)))..))
folding enthalpy [1]: -11.7 kcal/mol | Tm [2]: 41.4 °C

GCACCGCGAAAGCGACGC ((..(((....)))..))
folding enthalpy [1]: -15.6 kcal/mol | Tm [2]: 47.2 °C

GCACCGCGAAAGCGAGGC ((..(((....)))..))
folding enthalpy [1]: -14.6 kcal/mol | Tm [2]: 53.2 °C

GCACCGCGAAAGCGATGC (((.(((....))).)))
folding enthalpy [1]: -43.6 kcal/mol | Tm [2]: 57.4 °C

GCACCGCGAAAGCGCAGC ((..(((....)))..))
folding enthalpy [1]: -9.35 kcal/mol | Tm [2]: 38.4 °C

GCACCGCGAAAGCGCCGC ((..(((....)))..))
folding enthalpy [1]: -8.78 kcal/mol | Tm [2]: 36.1 °C

GCACCGCGAAAGCGCTGC (((.(((....))).)))
folding enthalpy [1]: -31.9 kcal/mol | Tm [2]: 50.3 °C

GCACCGCGAAAGCGTGC (((.(((....))))))
folding enthalpy [1]: -19 kcal/mol | Tm [2]: 63.8 °C

GCACCGCGAAAGCTGAGC ((.(.((....)).).))
folding enthalpy [1]: -14.4 kcal/mol | Tm [2]: 37.5 °C

GCACCGGGAAACCAGTGC ((((.((....)).))))
folding enthalpy [1]: -32.1 kcal/mol | Tm [2]: 49.4 °C

GCACCTCGAAAGAGTGC (((.(((....))))))
folding enthalpy [1]: -46.4 kcal/mol | Tm [2]: 53.3 °C

GCACGACCGAAAGGTTGC (((..(((....))))))
folding enthalpy [1]: -14.4 kcal/mol | Tm [2]: 38.1 °C

GCACGACGAAAGTCATGC (((.(((....))).)))
folding enthalpy [1]: -36.5 kcal/mol | Tm [2]: 52.6 °C

GCACGAGGAAACCCGTAC (.(((.(....).))).)
folding enthalpy [1]: -6.61 kcal/mol | Tm [2]: 21.9 °C

GCACGAGGAAACTCGTAC (.(((((....))))).)
folding enthalpy [1]: -12.7 kcal/mol | Tm [2]: 38.9 °C

GCACGCCCGAAAGGGTGC (((..(((....))))))
folding enthalpy [1]: -11.8 kcal/mol | Tm [2]: 49.9 °C

GCACGCGAAAGCGATGC ((((((....))).)))
folding enthalpy [1]: -21.3 kcal/mol | Tm [2]: 65.2 °C

GCACGCGAAAGCGCATGC ((((((....)))..)))
folding enthalpy [1]: -13.6 kcal/mol | Tm [2]: 43 °C

GCACGCGAAAGCGGGTGC ((((((....)))..)))
folding enthalpy [1]: -17.4 kcal/mol | Tm [2]: 66.1 °C

GCACGCGAAAGCGTTTGC ((((((....)))..)))
folding enthalpy [1]: -10.6 kcal/mol | Tm [2]: 42.9 °C

GCACGCGGAAACGCATGC (((.(((....))).)))
folding enthalpy [1]: -40.4 kcal/mol | Tm [2]: 52.8 °C

GCACGGCGAAAGCAATGC (((..((....))..)))
folding enthalpy [1]: -15.5 kcal/mol | Tm [2]: 39.1 °C

GCACGGCGAAAGCCCCGC ((..(((....)))..))
folding enthalpy [1]: -8.33 kcal/mol | Tm [2]: 32.2 °C

GCACGGCGAAAGCCCTGC (((.(((....))).)))
folding enthalpy [1]: -26 kcal/mol | Tm [2]: 47.3 °C

GCACGGCGAAAGCCTAGC ((..(((....)))..))
folding enthalpy [1]: -14.4 kcal/mol | Tm [2]: 39.5 °C

GCACGGCGAAAGCCTTGC (((.(((....))).)))
folding enthalpy [1]: -54.8 kcal/mol | Tm [2]: 54.2 °C

GCACGGGGAAACCCACGC ((..(((....)))..))
folding enthalpy [1]: -23.9 kcal/mol | Tm [2]: 41.5 °C

GCACGGGGAAACTCGTGC (((((.(....).)))))
folding enthalpy [1]: -45.9 kcal/mol | Tm [2]: 60.5 °C

GCACGGTCGAAAGACTGC (((..(((....))))))
folding enthalpy [1]: -13.9 kcal/mol | Tm [2]: 39.4 °C

GCACGTGGAAACACGCAC (..((((....))))..)
folding enthalpy [1]: -9.68 kcal/mol | Tm [2]: 29.2 °C

GCACTACGAAAGTAATGC (((.(((....))).)))
folding enthalpy [1]: -29.3 kcal/mol | Tm [2]: 43.7 °C

GCACTAGGAAACTAGCGC ((.((((....)))).))
folding enthalpy [1]: -33.4 kcal/mol | Tm [2]: 45.5 °C

GCACTCCCGAAAGGGTGC (((..(((....))))))
folding enthalpy [1]: -24.2 kcal/mol | Tm [2]: 50.7 °C

GCACTCCGAAAGGATTGC (((.(((....))).)))
folding enthalpy [1]: -28.1 kcal/mol | Tm [2]: 50.6 °C

GCACTCGAAAGAGATGC ((((((....))).)))
folding enthalpy [1]: -29.4 kcal/mol | Tm [2]: 49.4 °C

GCACTCGAAAGAGGGTGC ((((((....)))..)))
folding enthalpy [1]: -31.5 kcal/mol | Tm [2]: 50.8 °C

GCACTCGAAAGAGTTGC ((((((....))).)))
folding enthalpy [1]: -22.3 kcal/mol | Tm [2]: 51.4 °C

GCACTCGGAAACGAGCAC (..((((....))))..)
folding enthalpy [1]: -11.7 kcal/mol | Tm [2]: 29.3 °C

GCACTCTCGAAAGAGTGC (((..(((....))))))
folding enthalpy [1]: -45.9 kcal/mol | Tm [2]: 65 °C

GCACTGCGAAAGCAGCGC ((.((((....)))).))
folding enthalpy [1]: -28.9 kcal/mol | Tm [2]: 69.1 °C

GCACTGCGAAAGCGCTGC (((..((....))..)))
folding enthalpy [1]: -20.6 kcal/mol | Tm [2]: 42.6 °C

GCACTGGGAAACCGGTGC ((((.((....)).))))
folding enthalpy [1]: -44.1 kcal/mol | Tm [2]: 59.6 °C

GCACTGTCGAAAGACTGC (((..(((....))))))
folding enthalpy [1]: -15.9 kcal/mol | Tm [2]: 39.4 °C

GCAGACCGAAAGGTATGC (((.(((....))).)))
folding enthalpy [1]: -39.5 kcal/mol | Tm [2]: 64.1 °C

GCAGACGAAAGTCAATGC ((((((....)))..)))
folding enthalpy [1]: -19.3 kcal/mol | Tm [2]: 43.9 °C

GCAGACGAAAGTCAGTGC ((((((....)))..)))
folding enthalpy [1]: -19 kcal/mol | Tm [2]: 46.4 °C

GCAGACGAAAGTCATTGC ((((((....)))..)))
folding enthalpy [1]: -16.5 kcal/mol | Tm [2]: 37.1 °C

GCAGACGAAAGTCCATGC ((((((....)))..)))
folding enthalpy [1]: -16.5 kcal/mol | Tm [2]: 35.3 °C

GCAGACGAAAGTCCGTGC ((((((....)))..)))
folding enthalpy [1]: -15.1 kcal/mol | Tm [2]: 38.6 °C

GCAGACGAAAGTCCTGC ((((((....))).)))
folding enthalpy [1]: -23.8 kcal/mol | Tm [2]: 52.9 °C

GCAGACGAAAGTCGCTGC ((((((....)))..)))
folding enthalpy [1]: -22.2 kcal/mol | Tm [2]: 57.6 °C

GCAGACGAAAGTCTCTGC ((((((....)))..)))
folding enthalpy [1]: -14.8 kcal/mol | Tm [2]: 44.1 °C

GCAGACGCGAAAGCGTGC (((..(((....))))))
folding enthalpy [1]: -11.8 kcal/mol | Tm [2]: 52 °C

GCAGACGGAAACATCCGC ((.((.(....).)).))
folding enthalpy [1]: -13.3 kcal/mol | Tm [2]: 26.5 °C

GCAGACGGAAACGCCTGC ((((.((....)).))))
folding enthalpy [1]: -51.1 kcal/mol | Tm [2]: 56 °C

GCAGACGGAAACGTCCAC (..((((....))))..)
folding enthalpy [1]: -9.46 kcal/mol | Tm [2]: 32.1 °C

GCAGACTCGAAAGAGTGC (((..(((....))))))
folding enthalpy [1]: -16 kcal/mol | Tm [2]: 43.4 °C

GCAGAGCGAAAGCCCGGC ((.(.((....)).).))
folding enthalpy [1]: -17.9 kcal/mol | Tm [2]: 44.8 °C

GCAGAGCGAAAGCTCAGC ((.((((....)))).))
folding enthalpy [1]: -20.4 kcal/mol | Tm [2]: 64.8 °C

GCAGAGCGAAAGCTCCGC ((.((((....)))).))
folding enthalpy [1]: -16.8 kcal/mol | Tm [2]: 61.1 °C

GCAGAGGGAAACCTCCAC (..((((....))))..)
folding enthalpy [1]: -13.7 kcal/mol | Tm [2]: 25.4 °C

GCAGAGGGAAACCTCTGC (((((((....)))))))
folding enthalpy [1]: -46.2 kcal/mol | Tm [2]: 67.9 °C

GCAGCAGGAAACCGCTGC (((((.(....).)))))
folding enthalpy [1]: -41.3 kcal/mol | Tm [2]: 58.1 °C

GCAGCAGGAAACTGCCAC (..((((....))))..)
folding enthalpy [1]: -11 kcal/mol | Tm [2]: 31.6 °C

GCAGCATCGAAAGATTGC (((..(((....))))))
folding enthalpy [1]: -16.9 kcal/mol | Tm [2]: 33.9 °C

GCAGCCACGAAAGTGTGC (((..(((....))))))
folding enthalpy [1]: -12.5 kcal/mol | Tm [2]: 40.2 °C

GCAGCCGAAAGGCACTGC ((((((....)))..)))
folding enthalpy [1]: -13.7 kcal/mol | Tm [2]: 45.4 °C

GCAGCCGAAAGGCATGC ((((((....))).)))
folding enthalpy [1]: -19.6 kcal/mol | Tm [2]: 62 °C

GCAGCCGAAAGGCGATGC ((((((....)))..)))
folding enthalpy [1]: -14.2 kcal/mol | Tm [2]: 53.2 °C

GCAGCCGAAAGGCGTGC ((((((....))).)))
folding enthalpy [1]: -16.5 kcal/mol | Tm [2]: 65 °C

GCAGCCGAAAGGCGTTGC ((((((....)))..)))
folding enthalpy [1]: -13.8 kcal/mol | Tm [2]: 53.3 °C

GCAGCGCGAAAGCACAGC ((.(.((....)).).))
folding enthalpy [1]: -19.9 kcal/mol | Tm [2]: 43.8 °C

GCAGCGCGAAAGCAGTGC (((..((....))..)))
folding enthalpy [1]: -18.1 kcal/mol | Tm [2]: 52.8 °C

GCAGCGCGAAAGCGTCGC ((..(((....)))..))
folding enthalpy [1]: -17.5 kcal/mol | Tm [2]: 57.1 °C

GCAGCGCGAAAGCTCAGC ((.(.((....)).).))
folding enthalpy [1]: -10.6 kcal/mol | Tm [2]: 39.9 °C

GCAGCGCGAAAGCTTTGC (((..((....))..)))
folding enthalpy [1]: -16.7 kcal/mol | Tm [2]: 37.4 °C

GCAGCGGGAAACTGCTGC (((((.(....).)))))
folding enthalpy [1]: -43.1 kcal/mol | Tm [2]: 66 °C

GCAGCTACGAAAGTATGC (((..(((....))))))
folding enthalpy [1]: -15 kcal/mol | Tm [2]: 36.1 °C

GCAGCTCGAAAGAGATGC (((.(((....))).)))
folding enthalpy [1]: -42.1 kcal/mol | Tm [2]: 68.6 °C

GCAGCTGGAAACAGCCGC ((.((((....)))).))
folding enthalpy [1]: -29.3 kcal/mol | Tm [2]: 50.6 °C

GCAGGACGAAAGTCGTGC (((.(((....))).)))
folding enthalpy [1]: -42.8 kcal/mol | Tm [2]: 62.6 °C

GCAGGAGGAAACTCCCGC ((.((((....)))).))
folding enthalpy [1]: -24.1 kcal/mol | Tm [2]: 45.8 °C

GCAGGATCGAAAGATTGC (((..(((....))))))
folding enthalpy [1]: -19.8 kcal/mol | Tm [2]: 31.4 °C

GCAGGCCGAAAGGCTGC (((.(((....))))))
folding enthalpy [1]: -22.2 kcal/mol | Tm [2]: 67.3 °C

GCAGGCGAAAGCCAATGC ((((((....)))..)))
folding enthalpy [1]: -15.5 kcal/mol | Tm [2]: 49.1 °C

GCAGGCGAAAGCCCATGC ((((((....)))..)))
folding enthalpy [1]: -13.2 kcal/mol | Tm [2]: 41.4 °C

GCAGGCGAAAGCCCTGC ((((((....))).)))
folding enthalpy [1]: -19.2 kcal/mol | Tm [2]: 65.6 °C
